Assay results collected from several papers.
Lines come from different studies, so protocols differ.
Organism: Severe acute respiratory syndrome coronavirus 2

Structure (SMILES) | read-out | action | method | cell line | tested at | time | inhibition [%]
CN[C@@H](C)C(=O)N[C@H]1CN(C(=O)CC(C)C)CC[C@H]2CC[C@@H](C(=O)NC(c3ccccc3)c3ccccc3)N2C1=O | viral replication | inhibitor | – | Vero C1008 | 1 µM | – | 54
OC[C@H]1O[C@@H](O[C@@H]2[C@@H](CO)OC(O)(CO)[C@H]2O)[C@H](O)[C@@H](O)[C@H]1O (mixture of isomers) | viral replication | – | – | Vero C1008 | 50 µM | – | 3
O=C(/C=C/c1ccc(O)c(O)c1/C=C/c1ccc(O)c(O)c1)O[C@H](Cc1ccc(O)c(O)c1)C(=O)O | cytopathic effect | inhibitor | – | Vero C1008 | 3.125 µM | – | 0
Cc1cccn2c(=O)c3cc(C(=O)Nc4ccc(N(C)C)cc4)n(C)c3nc12 | viral replication | – | – | Vero | 1 nM | – | 2.51
CC1CCC2c3c(c4ccccc4n3Cc3ccccc3)CCN2C1 (stereo not shown) | viral replication | inhibitor | – | Vero C1008 | 1 µM | – | 54.3
O=C(O[C@@H]1Cc2c(O)cc(O)cc2O[C@@H]1c1cc(O)c(O)c(O)c1)c1cc(O)c(O)c(O)c1 | cytopathic effect | inhibitor | – | Vero C1008 | 6.25 µM | – | 0
C[C@@H]1O[C@@H](OC[C@H]2O[C@@H](Oc3c(-c4ccc(OCCO)c(OCCO)c4)oc4cc(OCCO)cc(O)c4c3=O)[C@H](O)[C@@H](O)[C@@H]2O)[C@H](O)[C@H](O)[C@H]1O | viral replication | – | – | Vero C1008 | 50 µM | – | 3
COc1ccc(C[C@@H]2c3cc(Oc4cc(C[C@@H]5c6cc(O)c(OC)cc6CCN5C)ccc4O)c(OC)cc3CCN2C)cc1 | cytopathic effect | inhibitor | – | Vero C1008 | 50 µM | – | 66.7
Oc1c(Cl)cc(Cl)c2cccnc12 | viral replication | inhibitor | – | Vero C1008 | 30 µM | – | 89.8
O=C(O)c1cnc2n1CCc1ccccc1C2=C1CCN(CCc2ccc(OCc3ccc4ccccc4n3)cc2)CC1 | viral replication | inhibitor | – | Vero C1008 | 1 µM | – | 50.3
CC(C)=CCc1c(O)ccc(C(=O)/C=C/c2ccc(O)cc2)c1O | cytopathic effect | – | – | Vero C1008 | 100 µM | – | 90
Br.CN=c1nc(-c2ccc(OC)c(OC)c2)n(-c2ccc(F)cc2)s1 | viral replication | inhibitor | qPCR | Vero C1008 | 50 µM | 24 h | 35.6
O=C(Nc1ccccc1F)c1cc2c(=O)n3ccccc3nc2n1Cc1ccccc1 | viral replication | – | – | Vero | 1 µM | – | 92.3
CCOC(=O)c1[nH]c2cc(OC)c(OC)cc2c1CCN1CCN(c2ccccc2)CC1 | viral replication | inhibitor | – | Vero C1008 | 1 µM | – | 52.8
CC1=C(C/C=C(\C)CC/C=C(\C)Cc2ccc3ccccc3c2)C(=O)c2ccccc2C1=O | viral replication | inhibitor | – | VeroE6/TMPRSS2 | 100 µM | 72 h | 39
CCc1ccc(NC(=O)c2cc3c(=O)n4ccccc4nc3n2C)cc1 | viral replication | – | – | Vero | 0.1 µM | – | 51.5

Structure (SMILES) | read-out | action | method | cell line | tested at | time | inhibition [%]
COc1cc(-c2cc3c(c(=O)o2)C[C@]2(O)[C@@]4(C)C(=O)C=CC(C)(C)[C@]4(O)CC[C@@]2(C)O3)cc(OC)c1OC | viral replication | inhibitor | – | Calu-3 | 50 µM | – | 101
CCCc1nc2ccc(N(CCC)C(=O)c3ccccc3)cc2c(=O)n1Cc1ccc(-c2ccccc2-c2nnn[nH]2)cc1 | viral replication | inhibitor | – | Vero C1008 | 1 µM | – | 54.3
Cc1cc(NC(=O)c2cc3c(=O)n4cccc(C)c4nc3n2C)ccc1Br | viral replication | – | – | Vero | 10 nM | – | 8.19
CCN(C(C)=O)c1cccc(-c2ccnc3c(C#N)cnn23)c1 | viral replication | inhibitor | – | Vero C1008 | 1 µM | – | 42.1
Cn1c(C(=O)Nc2ccc3c(c2)OCCO3)cc2c(=O)n3ccccc3nc21 | viral replication | – | – | Vero | 1 µM | – | 74.7
NCC[C@H](O)C(=O)N[C@@H]1C[C@H](N)[C@@H](O[C@H]2O[C@H](CN)[C@@H](O)[C@H](O)[C@H]2O)[C@H](O)[C@H]1O[C@H]1O[C@H](CO)[C@@H](O)[C@H](N)[C@H]1O | viral replication | – | – | Vero C1008 | 50 µM | – | 3
O=C(NCCN1CCCC1)c1cc(-c2ccc(CN3CCOCC3)cc2)nc2ccc(F)cc12 | viral replication | inhibitor | – | Vero C1008 | 1 µM | – | 45.8
CC1(C)CCC[C@]2(C)O[C@H]3CC[C@@]4(C)[C@@H](CC[C@]5(C)[C@@H]4CC[C@]4(C)c6c(C(O)C(=O)O)ccc(O)c6C[C@@H]54)[C@]3(C)CC[C@@H]12 (stereo partly shown) | viral replication | inhibitor | – | Calu-3 | 50 µM | – | 0
CCC(CC)COC(=O)[C@H](C)N[P@](=O)(OC[C@H]1O[C@@](C#N)(c2ccc3c(N)ncnn23)[C@H](O)[C@@H]1O)Oc1ccccc1 | viral replication | inhibitor | – | Vero C1008 | 0.8 µM | – | 20
Cn1c(C(=O)Nc2ccc(Cl)cc2)cc2c(=O)n3ccccc3nc21 | viral replication | – | – | Vero | 0.1 µM | – | 37.7
CC1=C(C/C=C(\C)CC/C=C(\C)Cc2ccc(F)c3ccccc23)C(=O)c2ccccc2C1=O | viral replication | inhibitor | – | VeroE6/TMPRSS2 | 100 µM | 72 h | 43
CCC(CC)COC(=O)[C@H](C)N[P@](=O)(OC[C@H]1O[C@@](C#N)(c2ccc3c(N)ncnn23)[C@H](O)[C@@H]1O)Oc1ccccc1 | viral replication | – | – | Vero | 1 µM | – | 95.2
COC(=O)C[C@@H]1OO[C@@](C)(/C(C)=C/C=C/Cc2ccccc2)C[C@H]1C | viral replication | inhibitor | – | Calu-3 | 50 µM | – | 4.15
C=C[C@@](C)(/C=C/c1ccc(O)cc1)CCC=C(C)C | cytopathic effect | – | – | Vero C1008 | 100 µM | – | 0
Cc1ccc(NC(=O)c2cc3c(=O)n4cccc(C)c4nc3n2C)cc1Cl | viral replication | – | – | Vero | 1 µM | – | 87.3
